Measured values: ChEMBL document CHEMBL3045051 (Med Chem Res, 2011)
Activity calls are given as the source filed them. The calls are words filed in the database; no cut-off is given here.

Assays:
Coxsackievirus B4 [1] = experiment: Antiviral activity against Human coxsackievirus B4 infected VERO cells assessed as inhibition of virus-induced cytopathicity; format: functional, organism-based
Method in brief: (§1)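 Confluent monolayers (feline kidney Crandell, Vero, HEL or HeLa, as named for each virus) were infected with 100 CCID50 of virus and allowed to adsorb for 1 h. Unbound virus was then removed, and cultures were incubated with test compound in serial dilutions (200, 40, 8 … µM). Cytopathicity was scored once untreated infected controls reached complete cytopathic effect.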

[2] = tested on: Vesicular stomatitis virus; experiment: Antiviral activity against Vesicular stomatitis virus infected Hela cells assessed as inhibition of virus-induced cytopathicity; format: functional, organism-based
Influenza A virus = experiment: Antiviral activity against Unidentified Influenza A virus (H1N2) infected MDCK cells assessed as inhibition of virus-induced cytopathicity; format: functional, organism-based
Sindbis virus = experiment: Antiviral activity against Sindbis virus infected Hela cells assessed as inhibition of virus-induced cytopathicity; format: functional, organism-based
Human respirovirus 3 = experiment: Antiviral activity against Human parainfluenza virus 3 infected Vero cells assessed as inhibition of virus-induced cytopathicity; format: functional, organism-based; method in brief: as §1
[3] = tested on: Respiratory syncytial virus; experiment: Antiviral activity against Respiratory syncytial virus infected human HeLa cells assessed as inhibition of virus-induced cytopathicity; format: functional, organism-based; method in brief: as §1
[4] = tested on: Vesicular stomatitis virus; experiment: Antiviral activity against Vesicular stomatitis virus infected HEL cells assessed as inhibition of virus-induced cytopathicity; format: functional, organism-based
Human alphaherpesvirus 1 = experiment: Antiviral activity against […] 1 KOS infected in human HEL cells assessed as inhibition of virus-induced cytopathicity; format: functional, organism-based; method in brief: as §1
[5] = target: T1, Seed linoleate 13S-lipoxygenase-1 (Glycine max) (UniProt P08170); experiment: Inhibition of Glycine max (soybean) lipoxygenase using sodium linoleate as substrate at 1 X 10^-4
T1 sequence (whole entry): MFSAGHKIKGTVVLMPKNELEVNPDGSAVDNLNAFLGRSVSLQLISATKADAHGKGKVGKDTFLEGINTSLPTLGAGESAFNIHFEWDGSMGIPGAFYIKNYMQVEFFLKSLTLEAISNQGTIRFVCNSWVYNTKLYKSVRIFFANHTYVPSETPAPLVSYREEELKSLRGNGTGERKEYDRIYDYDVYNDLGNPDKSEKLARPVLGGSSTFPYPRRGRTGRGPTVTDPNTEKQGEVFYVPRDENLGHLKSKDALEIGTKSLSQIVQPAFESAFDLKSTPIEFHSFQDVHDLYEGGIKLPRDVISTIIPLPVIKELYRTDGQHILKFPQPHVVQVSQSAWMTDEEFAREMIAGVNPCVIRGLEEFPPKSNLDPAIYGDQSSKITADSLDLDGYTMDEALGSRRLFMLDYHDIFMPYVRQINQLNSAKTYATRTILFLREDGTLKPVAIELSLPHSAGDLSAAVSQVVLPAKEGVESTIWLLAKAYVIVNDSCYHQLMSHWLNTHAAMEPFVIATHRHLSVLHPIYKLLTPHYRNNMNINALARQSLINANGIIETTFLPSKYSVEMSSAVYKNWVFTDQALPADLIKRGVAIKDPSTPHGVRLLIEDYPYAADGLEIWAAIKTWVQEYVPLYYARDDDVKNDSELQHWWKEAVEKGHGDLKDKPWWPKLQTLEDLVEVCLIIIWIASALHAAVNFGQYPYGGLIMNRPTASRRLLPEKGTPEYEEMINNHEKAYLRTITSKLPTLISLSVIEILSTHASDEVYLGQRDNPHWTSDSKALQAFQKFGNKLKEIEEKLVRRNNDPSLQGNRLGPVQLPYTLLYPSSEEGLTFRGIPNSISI

Human alphaherpesvirus 2 = experiment: Antiviral activity against Human herpesvirus 2 strain G infected human HEL cells assessed as inhibition of virus-induced cytopathicity; format: functional, organism-based; method in brief: as §1
[6] = tested on: Radical scavenging activity; experiment: Antioxidant activity assessed as DPPH radical scavenging activity at 1 X 10^-4 M after 20 min; format: functional
Method in brief: (§2)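 Test compound was mixed with DPPH (0.05 and 0.1 mM) in ethanol. Absorbance at 517 nm was read after 20 and 60 min and compared with the NDGA standard, with ethanol as control. Each experiment was run at least in triplicate, and the SD of absorbance was <10% of the mean.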

Punta Toro virus = experiment: Antiviral activity against Punta Toro virus infected Hela cells assessed as inhibition of virus-induced cytopathicity; format: functional, organism-based
[7] = tested on: Radical scavenging activity; experiment: Antioxidant activity assessed as DPPH radical scavenging activity at 1 X 10^-4 M after 60 min; format: functional; method in brief: as §2
[8] = tested on: Radical scavenging activity; experiment: Antioxidant activity assessed as DPPH radical scavenging activity at 5 X 10^-5 M after 60 min; format: functional; method in brief: as §2
[9] = Antioxidant activity assessed as inhibition of AAPH-induced lipid peroxidation at 1 X 10^-5 M; format: functional
Feline coronavirus = experiment: Antiviral activity against Feline coronavirus infected feline kidney crandell cells assessed as inhibition of virus-induced cytopathicity; format: functional, organism-based; method in brief: as §1
[10] = Antioxidant activity assessed as inhibition of AAPH-induced lipid peroxidation at 1 X 10^-4 M; format: functional
[11] = target: T2, Seed linoleate 13S-lipoxygenase-1 (Glycine max, UniProt P08170); experiment: Inhibition of Glycine max (soybean) lipoxygenase using sodium linoleate as substrate
T2 sequence (P08170 whole entry): T1 sequence (whole entry)

Vaccinia virus = experiment: Antiviral activity against Vaccinia virus infected human HEL cells assessed as inhibition of virus-induced cytopathicity; format: functional, organism-based; conditions: Orthopoxvirus vaccinia
[12] = tested on: Mammalian orthoreovirus 1; experiment: Antiviral activity against Mammalian orthoreovirus 1 infected VERO cells assessed as inhibition of virus-induced cytopathicity; format: functional, organism-based; method in brief: as §1
[13] = tested on: Radical scavenging activity; experiment: Antioxidant activity assessed as DPPH radical scavenging activity at 5 X 10^-5 M after 20 min; format: functional; method in brief: as §2
Coxsackievirus B4 [14] = experiment: Antiviral activity against Human coxsackievirus B4 infected human HeLa cells assessed as inhibition of virus-induced cytopathicity; format: functional, organism-based; method in brief: as §1

SMILES	Activity (Coxsackievirus B4 [1])	Activity (Influenza A virus)	Activity (Influenza A virus; H1N1)	Activity (Human respirovirus 3)	Activity [3]	Activity [4]	Activity (Human alphaherpesvirus 1)	inhibition [5]	Activity (Human alphaherpesvirus 2)	inhibition [6]	inhibition [7]	inhibition [8]	inhibition [9]	Activity (Feline coronavirus)	inhibition [10]	IC50 [11]	Activity (Vaccinia virus)	Activity [12]	inhibition [13]	Activity (Coxsackievirus B4 [14])	other results
CC(C(=O)NCc1ccccc1)c1cccc(C(OC(=O)NCc2ccccc2)c2ccccc2)c1 (configuration not stated)	inactive	inactive	inactive	inactive	inactive	inactive	inactive	83.8%	inactive	inactive	2.4%	5.3%	inactive	inactive	98.4%	32 µM	inactive	inactive	4.2%	inactive	EC50 [2]: 3 µM; EC50 (Sindbis virus): 11 µM; EC50 (Punta Toro virus): 11 µM
CC(C(=O)NC1CCCC1)c1cccc(C(OC(=O)NC2CCCC2)c2ccccc2)c1 (configuration not stated)	inactive	inactive	inactive	inactive	inactive	inactive	inactive	69.6%	inactive	inactive	2.3%	2.8%	inactive	inactive	95.2%	86 µM	inactive	inactive	3.2%	inactive	Activity [2]: inactive; Activity (Sindbis virus): inactive; Activity (Punta Toro virus): inactive
CC(C(=O)n1nnc2ccccc21)c1cccc(C(OC(=O)n2nnc3ccccc32)c2ccccc2)c1 (configuration not stated)	inactive	inactive	inactive	inactive	inactive	inactive	inactive	95%	inactive	2.5%	5.4%	3.7%	15%	inactive	98%	21 µM	inactive	inactive	2.9%	inactive	Activity [2]: inactive; Activity (Sindbis virus): inactive; Activity (Punta Toro virus): inactive
CC(C(=O)NCC1CCCCC1)c1cccc(C(OC(=O)NCC2CCCCC2)c2ccccc2)c1 (configuration not stated)	inactive	inactive	inactive	inactive	inactive	inactive	inactive	56.6%	inactive	1.6%	5.2%	3.1%	1.4%	inactive	99.5%	95 µM	inactive	inactive	1.7%	inactive	Activity [2]: inactive; Activity (Sindbis virus): inactive; Activity (Punta Toro virus): inactive
